Assay outcomes as filed in PubChem.
PP1 inh: blocks human PP1-alpha phosphatase, a PP5 counter-screen; purified PP1alpha, OMFP fluorescence; inhibition, % at 6.7 µM; 0.9% of 320,000 active; P62136;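 active means inhibition above the mean inhibition of all tested compounds plus 3 SD, computed separately for each screening campaign, cut at about 15% in these data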
HIF act: HIF pathway transcriptional activation | U2OS HRE-luciferase reporter, luminescence; normalized: DMSO 0%, desferrioxamine 100% | activation, % at 7.5 µM (by protocol) | 0.32% of 300,000 active;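 active means mean activation of at least 10% of the iron chelator positive control signal, with at least half of replicates also reaching 10%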
FID counter: displaces DNA intercalator in HCV helicase counter-screen; 0.17% of 290,000 active; DNA fluorescent intercalator displacement, fluorescence; inhibition, % at 7.9 µM; in the data active means inhibition above about 37%;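 further: 0% = vehicle and 100% = reference compound; higher means more ethidium bromide displaced from hairpin DNA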
HCV NS3 hel inh: blocks Hepatitis C virus NS3 helicase unwinding; inhibition, % at 10.9 µM; AID 1800; NS3 helicase DNA unwinding, Cy5 molecular beacon fluorescence; 0.56% of 290,000 active;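 active means inhibition above the mean of all tested compounds plus 3 SD, set per campaign, cut at about 35% in these data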;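 further: 0% = DMSO wells and 100% = thioflavine S control wells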
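Measured by: Cy5 fluorescence, 0 and 60 min reads / Assay system: NS3 helicase fragment of HCV / Control set: low DMSO, high thioflavine S at 110 µM / Times: 1 h reaction at 25 °C, ATP-initiated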
PP5 primary: PP5 (human) phosphatase inhibition. 0.18% of 320,000 active. inhibition, % at 6.7 µM. purified PP5c, OMFP substrate fluorescence;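 active means inhibition above the campaign's mean inhibition across all tested compounds plus 3 SD, cut at about 9.5% in these data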;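 further: 0% = DMSO only and 100% = 100 µM cantharidin control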
Target sequence (P53041 whole entry, looked up): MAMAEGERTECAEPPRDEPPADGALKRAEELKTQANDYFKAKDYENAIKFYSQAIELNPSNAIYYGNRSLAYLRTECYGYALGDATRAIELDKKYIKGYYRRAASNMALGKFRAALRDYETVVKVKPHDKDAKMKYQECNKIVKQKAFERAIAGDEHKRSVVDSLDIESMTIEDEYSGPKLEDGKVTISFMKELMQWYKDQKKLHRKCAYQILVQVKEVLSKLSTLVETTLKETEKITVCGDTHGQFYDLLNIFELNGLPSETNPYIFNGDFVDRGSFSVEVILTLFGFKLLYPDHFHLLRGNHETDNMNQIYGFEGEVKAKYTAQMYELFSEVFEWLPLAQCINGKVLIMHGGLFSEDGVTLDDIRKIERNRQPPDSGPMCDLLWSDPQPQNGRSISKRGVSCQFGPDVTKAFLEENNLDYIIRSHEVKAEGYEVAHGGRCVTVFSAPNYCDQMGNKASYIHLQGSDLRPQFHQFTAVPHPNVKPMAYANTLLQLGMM
PP1 confirm: confirmation of human PP1 phosphatase inhibitors. shares compounds with PP1 inh. purified PP1alpha, OMFP substrate fluorescence. inhibition, % at 6.7 µM. 52% of 1,900 active;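 active means mean PP1 inhibition above a set limit taken from the earlier primary screen, cut at about 15% in these data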
PP5 inh counter: inhibits human PP5 phosphatase in PP1 counter-screen; shares compounds with PP1 inh; purified PP5c, OMFP fluorescence; inhibition, % at 6.7 µM; 4% of 1,900 active;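 active means mean PP5 inhibition over triplicate wells above about 9.5% taken from the earlier PP1 screen, limit read from the data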
Numbers without * were called inactive; nt = not tested or not shown. Compounds with a hit are over-represented: about 1.9% of the library has one in this group of screens.

SMILES	PP1 inh	HIF act	FID counter	HCV NS3 hel inh	PP5 primary	PP1 confirm	PP5 inh counter
O=C(Cn1nc2ccccc2n1)N/N=C/c1cc([N+](=O)[O-])ccc1O	2	4	-16	17	-1	nt	nt
CC(OC(=O)c1ccc(NC(=O)CC#N)cc1)C(=O)Nc1ccc(Oc2ccccc2)cc1 (stereo not given)	20*	0	-17	17	0	8	-6
COc1cccc(CN2C(=O)C3CCCN3c3ccc(S(=O)(=O)N4CCOCC4)cc32)c1 (stereo not given)	26*	0	-12	-1	2	25*	0
N#Cc1c(-c2ccc(Cl)cc2)cc(-c2cccs2)nc1SCC(=O)O	47*	-1	4	5	2	49*	-5
O=C(Nc1ccccc1F)c1ccc(COc2ccc(Cl)cc2Cl)o1	-5	0	-10	-9	5	nt	nt
O=C(O)c1nc(-c2ccccc2)n(-c2ccc(Cl)cc2)n1	18*	-1	0	11	-1	18*	-6
CCCc1nc2ccccc2c(=O)n1CC(=O)c1ccc(F)cc1	-1	0	-25	1	1	nt	nt
CC(=O)C1=C(c2ccccc2)NC(=O)NC1c1ccccc1 (stereo not given)	1	-2	-5	-6	2	nt	nt
CCCCCCN(C(=O)CCCCCN1C(=O)NC(c2ccc(-c3ccccc3)cc2)C(C(=O)OCc2ccccc2)=C1C)C(C)C(=O)NCCCC (stereo not given)	25*	-1	-13	17	3	23*	4
CCc1ccc2[nH]c(=O)c(CN(Cc3ccc4c(c3)OCO4)Cc3nnnn3C3CCCC3)cc2c1	21*	0	-9	-2	4	6	2
Cc1ccc(NC(=O)C2C3CCCC2C3c2ccccc2)cc1C (stereo not given)	-2	0	-1	2	-1	nt	nt
CC(/C=C1\SC(=S)N(CCCC(=O)Nc2ccc(C(=O)O)cc2)C1=O)=C\c1ccccc1	19*	1	-15	22	-3	11	-4
Cc1ccc(C2=NS(=O)(=O)N(C)C(C(=O)N3CCOCC3)=C2)cc1	2	-1	-10	-7	0	nt	nt
Cc1ccc(C(=O)NCCCN2CCOCC2)cc1S(=O)(=O)N1CCOCC1	-4	nt	nt	nt	2	nt	nt
Cc1ccccc1/C=N/n1c(-c2cc(-c3ccccc3)n[nH]2)n[nH]c1=S	-1	0	-2	0	1	nt	nt
COc1ccc(C(=O)CSc2nnc(CNc3ccc(C)cc3C)n2Cc2ccco2)cc1	23*	0	-6	-5	9	8	1
CCN(CC)C(=O)COc1ccc(-c2nnc(Nc3ccc(OC)c(C(=O)NC)c3)c3ccccc23)cc1	-3	0	-36	22	3	nt	nt
COCCN(C(=O)CNC(=O)c1ccco1)C(C(=O)NC1CCCC1)c1ccccc1 (stereo not given)	-3	0	-18	11	3	nt	nt
CC(C)c1ccc(C2CC(=O)c3cnc(N4CCc5ccccc5C4)nc3C2)cc1 (stereo not given)	4	1	-2	4	2	nt	nt
C=CCn1c(SCC(=O)Nc2sccc2C#N)nc2sc(C)c(C)c2c1=O	27*	-6	0	2	0	31*	-1
CC(=O)Nc1ccc(S(=O)(=O)Nc2nccs2)cc1	nt	0	-4	16	nt	nt	nt
CCCCn1c(N)c(N(CCOC)C(=O)c2ccc(Cl)c(S(=O)(=O)N3CCCCC3)c2)c(=O)[nH]c1=O	4	2	nt	nt	-1	nt	nt
CCOC(=O)Cc1cc(=O)n2[nH]c(C)c(-c3ccc(Cl)cc3)c2n1	25*	0	-16	15	3	18*	-5
Cc1ccc(C(=O)Nc2nnc(CC(=O)N/N=C/c3ccc(O)c(O)c3)s2)cc1	18*	-2	-18	16	-1	9	-6
